Measured values published in ChEMBL document CHEMBL1147022, “Studies on synthesis and evaluation of quantitative structure-activity relationship of 10-methyl-6-oxo-5-arylazo-6,7-dihydro-5H-[1,3]azaphospholo[1,5-d][1,4]benzodiazepin-2-phospha-3-ethoxycarbonyl-1-phosphorus dichlorides” (2006).

Legend:
Assay type in all cases: functional
Parameters in all cases: unit not given here
Bacillus subtilis = assay: Antibacterial activity against Bacillus subtilis ATCC 6633
How it was run: (§1)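 Agar 2-fold serial dilution MIC on nutrient agar. Test compounds come from 1 mg/mL DMSO stocks. Inoculum is about 10⁷ CFU/mL bacterial suspension prepared from broth cultures. Plates are run in triplicate and incubated at 37 °C for 16–47 h. Ampicillin trihydrate is the reference drug, tested under the same conditions.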

Candida albicans = assay: Antifungal activity against Candida albicans ATCC 10231
How it was run: (§2)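 Fungal MIC by standard 2-fold serial dilution in Sabouraud dextrose agar, using compounds diluted from 1 mg/mL DMSO stocks. Plates receive about 10⁶ CFU/mL fungal suspension made from broth cultures, in triplicate, and are kept at 37 °C for 48–72 h. Clotrimazole is the reference drug.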

Escherichia coli = assay: Antibacterial activity against Escherichia coli ATCC 445; how it was run: as §1
Aspergillus niger = assay: Antifungal activity against Aspergillus niger ATCC 16404; how it was run: as §2

Compound | -Log MIC (Bacillus subtilis) | -Log MIC (Candida albicans) | -Log MIC (Escherichia coli) | -Log MIC (Aspergillus niger)
CCOC(=O)c1pc(P(Cl)Cl)c2n1[C@@H](N=Nc1ccc(OC)cc1)C(=O)Nc1ccc(C)cc1-2 (stereo partly drawn) | 4.29 | 4.24 | 4.26 | 4.39
CCOC(=O)c1pc(P(Cl)Cl)c2n1[C@@H](N=Nc1cccc(OCC)c1)C(=O)Nc1ccc(C)cc1-2 (stereo partly drawn) | 4.96 | 4.78 | 5.04 | 4.89
CCOC(=O)c1pc(P(Cl)Cl)c2n1[C@@H](N=Nc1ccc([N+](=O)[O-])cc1)C(=O)Nc1ccc(C)cc1-2 (stereo partly drawn) | 4.52 | 4.32 | 4.61 | 4.45
CCOC(=O)c1pc(P(Cl)Cl)c2n1[C@@H](N=Nc1ccc(C)cc1)C(=O)Nc1ccc(C)cc1-2 (stereo partly drawn) | 4.22 | 4.09 | 4.17 | 4.22
CCOC(=O)c1pc(P(Cl)Cl)c2n1[C@@H](N=Nc1cccc(O)c1)C(=O)Nc1ccc(C)cc1-2 (stereo partly drawn) | 4.22 | 4.11 | 4.2 | 4.25
CCOC(=O)c1pc(P(Cl)Cl)c2n1[C@@H](N=Nc1ccc(O)cc1)C(=O)Nc1ccc(C)cc1-2 (stereo partly drawn) | 4.17 | 4.06 | 4.11 | 4.18
CCOC(=O)c1pc(P(Cl)Cl)c2n1[C@@H](N=Nc1cccc([N+](=O)[O-])c1)C(=O)Nc1ccc(C)cc1-2 (stereo partly drawn) | 4.55 | 4.5 | – | 4.56
CCOC(=O)c1pc(P(Cl)Cl)c2n1[C@@H](N=Nc1ccc(OCC)cc1)C(=O)Nc1ccc(C)cc1-2 (stereo partly drawn) | 4.83 | 4.59 | 4.74 | 4.74
CCOC(=O)c1pc(P(Cl)Cl)c2n1[C@@H](N=Nc1ccc(Cl)cc1)C(=O)Nc1ccc(C)cc1-2 (stereo partly drawn) | 4.41 | 4.36 | 4.39 | 4.51
CCOC(=O)c1pc(P(Cl)Cl)c2n1[C@@H](N=Nc1cccc(C(=O)O)c1)C(=O)Nc1ccc(C)cc1-2 (stereo partly drawn) | 4.37 | 4.32 | 4.36 | 4.48
CCOC(=O)c1pc(P(Cl)Cl)c2n1[C@@H](N=Nc1cccc(C)c1)C(=O)Nc1ccc(C)cc1-2 (stereo partly drawn) | 4.25 | 4.17 | 4.22 | 4.31
CCOC(=O)c1pc(P(Cl)Cl)c2n1[C@@H](N=Nc1cccc(CC)c1)C(=O)Nc1ccc(C)cc1-2 (stereo partly drawn) | 4.68 | 4.61 | 4.88 | 4.82
CCOC(=O)c1pc(P(Cl)Cl)c2n1[C@@H](N=Nc1cccc(OC)c1)C(=O)Nc1ccc(C)cc1-2 (stereo partly drawn) | 4.28 | 4.39 | 4.3 | 4.56
CCOC(=O)c1pc(P(Cl)Cl)c2n1[C@@H](N=Nc1ccc(CC)cc1)C(=O)Nc1ccc(C)cc1-2 (stereo partly drawn) | 4.64 | 4.52 | 4.58 | 4.64
CCOC(=O)c1pc(P(Cl)Cl)c2n1[C@@H](N=Nc1cccc(Cl)c1)C(=O)Nc1ccc(C)cc1-2 (stereo partly drawn) | 4.46 | 4.47 | 4.54 | 4.68
CCOC(=O)c1pc(P(Cl)Cl)c2n1[C@@H](N=Nc1ccccc1)C(=O)Nc1ccc(C)cc1-2 (stereo partly drawn) | 4.05 | 4.1 | 4.05 | 4.12
